Measured values: ChEMBL document CHEMBL1123988, “Studies on antifungal agents. 23. Novel substituted 3,5-diphenyl-3-(1H-imidazol-1-ylmethyl)- 2-alkylisoxazolidine derivatives” (1988)
In brackets after ≈: the same amount, converted by molar mass.

Experiments:
Aspergillus fumigatus = assay: In vitro antifungal activity against Aspergillus fumigatus ATCC 28212; assay type: functional
In short: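 Agar-well MIC with Antibiotic Medium 3 + 2% agar containing compound at 70 to 0.2 µg/mL, using four- or six-point dilutions. Mold was grown about 1 week on Potato Flake Agar at 26 °C, swabbed into sterile water, counted by hemacytometer and adjusted to 1 × 10^4 cells/mL. MIC was the lowest dilution without visible growth.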

Microsporum canis = assay: In vitro antifungal activity against Microsporum canis ATCC 44459; assay type: functional
In short: (§1)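 Solid agar MIC in 24-well plates. Compound was diluted 10-fold into Antibiotic Medium 3 + 2% agar at 70 to 0.2 µg/mL, using four- or six-point schemes, with a ketoconazole control. The organism was grown on Potato Flake Agar at 26 °C, counted by hemacytometer and diluted to 1 × 10^4 cells/mL. Wells received 0.05 mL and were incubated at 26 °C until control growth appeared. MIC was the lowest dilution with no visible growth.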

Trichophyton tonsurans [1] = assay: (§2) In vitro antifungal activity against Trichophyton tonsurans ATCC 9085; assay type: functional; in short: as §1
Trichophyton rubrum = assay: In vitro antifungal activity against Trichophyton rubrum ATCC 18762; assay type: functional
In short: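 Dermatophyte was grown about 2 weeks on Potato Flake Agar at 26 °C, washed off the plate with sterile water and diluted to 1 × 10^4 cells/mL by hemacytometer count. Agar wells (Antibiotic Medium 3 + 2% agar, compound 70 to 0.2 µg/mL, four- or six-point) were inoculated with 0.05 mL and incubated at 26 °C until controls grew. MIC was the lowest dilution showing no visible growth.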

Candida albicans [2] = assay: In vitro antifungal activity against Candida albicans ATCC 10259; assay type: functional
In short: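 Yeast was cultured overnight on Potato Flake Agar at 26 °C, swabbed into sterile water, counted by hemacytometer and diluted to 1 × 10^4 cells/mL. Wells (24-well) contained Antibiotic Medium 3 + 2% agar with compound at 70 to 0.2 µg/mL, in four- or six-point series. Each well got 0.05 mL and was held at 26 °C until control growth was visible. MIC was the lowest concentration with no visible growth.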

[3] = system: Trichophyton schoenleinii; assay: In vitro antifungal activity against Trichophyton schoenleinii ATCC 22775; assay type: functional; in short: as §1
Trichophyton benhamiae = assay: (§3) In vitro antifungal activity against Trichophyton mentagrophytes ATCC 9533; assay type: functional, Arthroderma benhamiae; in short: as §1
Candida albicans [4] = assay: In vitro antifungal activity against Candida stellatoidea ATCC 36232; assay type: functional; in short: as §1
Epidermophyton floccosum = assay: In vitro antifungal activity against Epidermophyton floccosum ATCC E-18397; assay type: functional; in short: as §1
Microsporum audouinii = assay: In vitro antifungal activity against Microsporum audouinii ATCC 9079; assay type: functional; in short: as §1
Candida albicans [5] = assay: Antifungal activity in rat vaginal candidasis, 4 day postinfection with Candida. albicans SOB FM-391; assay type: functional
In short: (§4)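 Ovariectomized female Sprague–Dawley rats (170–230 g), eight per group, kept in pseudoestrus with weekly sc estradiol valerate (0.5 mg). Intravaginal challenge on day 4 with 1 × 10^7 organisms in 0.1 mL RPMI+. Oral dosing at 20 mg/kg in 1% (carboxymethyl)cellulose, twice daily for 7 days from 24 h post-infection. Vaginal swabs in PBS were serially diluted and plated on SDA for 48 h at 24–26 °C. Read-out is log10 organisms/mL lavage fluid.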

Candida albicans [6] = assay: Antifungal activity in rat vaginal candidasis, 8 day postinfection with Candida. albicans SOB FM-391; assay type: functional; in short: as §4
Candida albicans [7] = assay: Antifungal activity in rat vaginal candidasis, 2 day postinfection with Candida. albicans SOB FM-391; assay type: functional; in short: as §4
Candida albicans [8] = assay: Antifungal activity in rat vaginal candidasis, 3 day postinfection with Candida. albicans SOB FM-391; assay type: functional; in short: as §4
Candida albicans [9] = assay: Antifungal activity in rat vaginal candidasis, 1 day postinfection with Candida. albicans SOB FM-391; assay type: functional; in short: as §4
Candida albicans [10] = assay: Antifungal activity in rat vaginal candidasis, 7 day postinfection with Candida. albicans SOB FM-391; assay type: functional; in short: as §4
[11] = as §3; assay type: functional, Arthroderma benhamiae; settings: Trichophyton benhamiae; in short: as §1
Trichophyton tonsurans [12] = assay: as §2; assay type: functional; remark: listed apart in the source
In short: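 Solid agar MIC in 24-well plates. Compound was diluted 10-fold into Antibiotic Medium 3 + 2% agar, using either a […] or a 70/20/7/2/0.7/0.2 µg/mL scheme. Cells counted by hemacytometer were diluted to 1 × 10^4 cells/mL, and 0.05 mL was inoculated. Plates were incubated at 26 °C until compound-free controls grew. MIC is the lowest dilution with no visible growth.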

[13] = system: Trichophyton schoenleinii; assay: In vitro antifungal activity against Trichophyton schoenleinii ATCC 22775
Trichophyton tonsurans [14] = assay: In vitro antifungal activity against Trichophyton tonsurans ATCC 9085

| SMILES | MIC (Aspergillus fumigatus) [µg/mL] | MIC (Microsporum canis) [µg/mL] | MIC (Trichophyton tonsurans [1]) [µg/mL] | MIC (Trichophyton rubrum) [µg/mL] | MIC (Candida albicans [2]) [µg/mL] | MIC [3] [µg/mL] | MIC (Trichophyton benhamiae) [µg/mL] | MIC (Candida albicans [4]) [µg/mL] | MIC (Epidermophyton floccosum) [µg/mL] | MIC (Microsporum audouinii) [µg/mL] | MIC [11] [µg/mL] | MIC [13] [µg/mL] | MIC (Trichophyton tonsurans [14]) [µg/mL] | Log (Candida albicans [5]) | Log (Candida albicans [6]) | Log (Candida albicans [7]) | Log (Candida albicans [8]) | Log (Candida albicans [9]) | Log (Candida albicans [10]) | MIC (Trichophyton tonsurans [12]) [µg/mL] |
| --- | --- | --- | --- | --- | --- | --- | --- | --- | --- | --- | --- | --- | --- | --- | --- | --- | --- | --- | --- | --- |
| CN1O[C@H](c2c(Cl)cccc2Cl)C[C@@]1(Cn1ccnc1)c1ccc(Cl)cc1 | 2 (≈ 4.73 µM) | 2 (≈ 4.73 µM) | 0.7 (≈ 1.66 µM) | 0.7 (≈ 1.66 µM) | 7 (≈ 16.6 µM) | 7 (≈ 16.6 µM) | 7 (≈ 16.6 µM) | 7 (≈ 16.6 µM) | 0.7 (≈ 1.66 µM) | 20 (≈ 47.3 µM) | – | – | – | – | – | – | – | – | – | – |
| CN1O[C@H](c2ccc(Cl)cc2)C[C@@]1(Cn1ccnc1)c1ccc(Cl)cc1 | 7 (≈ 18 µM) | 2 (≈ 5.15 µM) | < 0.2 | 0.7 (≈ 1.8 µM) | 7 (≈ 18 µM) | 0.7 (≈ 1.8 µM) | < 0.2 | 2 (≈ 5.15 µM) | < 0.2 | 2 (≈ 5.15 µM) | – | – | – | 3.4 | 1.8 | 4 | 3.6 | 4.7 | 3.3 | – |
| CN1O[C@@H](c2c(Cl)cccc2Cl)C[C@@]1(Cn1ccnc1)c1ccc(Cl)cc1 | 7 (≈ 16.6 µM) | 2 (≈ 4.73 µM) | 0.7 (≈ 1.66 µM) | 0.7 (≈ 1.66 µM) | 7 (≈ 16.6 µM) | 7 (≈ 16.6 µM) | 7 (≈ 16.6 µM) | 7 (≈ 16.6 µM) | 0.7 (≈ 1.66 µM) | 20 (≈ 47.3 µM) | – | – | – | – | – | – | – | – | – | – |
| COc1ccc([C@@H]2C[C@@](Cn3ccnc3)(c3ccc(OC)cc3)N(C)O2)cc1 | > 70 | 20 (≈ 52.7 µM) | 20 (≈ 52.7 µM) | 20 (≈ 52.7 µM) | 70 (≈ 184 µM) | 70 (≈ 184 µM) | 20 (≈ 52.7 µM) | 20 (≈ 52.7 µM) | 7 (≈ 18.4 µM) | 70 (≈ 184 µM) | – | – | – | – | – | – | – | – | – | – |
| CC(=O)N1CCN(c2ccc(OCC3COC(Cn4ccnc4)(c4ccc(Cl)cc4Cl)O3)cc2)CC1 (stereo not drawn) [KETOCONAZOLE] | 7 (≈ 13.2 µM) | 2 (≈ 3.76 µM) | – | 0.7 (≈ 1.32 µM) | 20 (≈ 37.6 µM) | 0.7 (≈ 1.32 µM) | 2 (≈ 3.76 µM) | 20 (≈ 37.6 µM) | < 0.2 | 7 (≈ 13.2 µM) | – | – | – | 0 | 0 | 1.5 | 0.3 | 5 | 0 | < 0.2 |

Further lines, with some results ahead:

| MIC (Aspergillus fumigatus) [µg/mL] | MIC (Microsporum canis) [µg/mL] | MIC (Trichophyton tonsurans [1]) [µg/mL] | MIC (Trichophyton rubrum) [µg/mL] | MIC (Candida albicans [2]) [µg/mL] | MIC [3] [µg/mL] | MIC (Trichophyton benhamiae) [µg/mL] | MIC (Candida albicans [4]) [µg/mL] | MIC (Epidermophyton floccosum) [µg/mL] | MIC (Microsporum audouinii) [µg/mL] | MIC [11] [µg/mL] | MIC [13] [µg/mL] | MIC (Trichophyton tonsurans [14]) [µg/mL] | SMILES | Log (Candida albicans [5]) | Log (Candida albicans [6]) | Log (Candida albicans [7]) | Log (Candida albicans [8]) | Log (Candida albicans [9]) | Log (Candida albicans [10]) | MIC (Trichophyton tonsurans [12]) [µg/mL] |
| --- | --- | --- | --- | --- | --- | --- | --- | --- | --- | --- | --- | --- | --- | --- | --- | --- | --- | --- | --- | --- |
| 7 (≈ 18 µM) | 2 (≈ 5.15 µM) | < 0.2 | 0.7 (≈ 1.8 µM) | 7 (≈ 18 µM) | 0.7 (≈ 1.8 µM) | < 0.2 | 0.7 (≈ 1.8 µM) | < 0.2 | 2 (≈ 5.15 µM) | – | – | – | CN1O[C@H](c2ccccc2Cl)C[C@@]1(Cn1ccnc1)c1ccc(Cl)cc1 | – | – | – | – | – | – | – |
| 70 (≈ 190 µM) | 7 (≈ 19 µM) | – | 2 (≈ 5.44 µM) | 20 (≈ 54.4 µM) | 2 (≈ 5.44 µM) | – | 0.7 (≈ 1.9 µM) | 2 (≈ 5.44 µM) | 20 (≈ 54.4 µM) | 2 (≈ 5.44 µM) | – | – | Cc1ccc([C@H]2C[C@@](Cn3ccnc3)(c3ccc(Cl)cc3)N(C)O2)cc1 | – | – | – | – | – | – | 2 (≈ 5.44 µM) |
| 70 (≈ 190 µM) | 7 (≈ 19 µM) | 0.7 (≈ 1.9 µM) | 2 (≈ 5.44 µM) | 7 (≈ 19 µM) | 2 (≈ 5.44 µM) | 0.7 (≈ 1.9 µM) | 0.7 (≈ 1.9 µM) | 0.7 (≈ 1.9 µM) | 7 (≈ 19 µM) | – | – | – | Cc1ccc([C@@H]2C[C@@](Cn3ccnc3)(c3ccc(Cl)cc3)N(C)O2)cc1 | – | – | – | – | – | – | – |
| > 70 | – | – | 0.7 (≈ 1.69 µM) | 20 (≈ 48.4 µM) | – | – | – | – | – | – | – | – | Fc1ccc([C@]2(Cn3ccnc3)C[C@@H](c3ccccc3)ON2Cc2ccccc2)cc1 | – | – | – | – | – | – | – |
| 20 (≈ 59.3 µM) | – | – | 2 (≈ 5.93 µM) | 70 (≈ 207 µM) | – | – | – | – | – | – | – | – | CN1O[C@H](c2ccccc2)C[C@@]1(Cn1ccnc1)c1ccc(F)cc1 | – | – | – | – | – | – | – |
| 70 (≈ 198 µM) | 2 (≈ 5.65 µM) | – | 0.7 (≈ 1.98 µM) | 20 (≈ 56.5 µM) | – | < 0.2 | 7 (≈ 19.8 µM) | 0.7 (≈ 1.98 µM) | 7 (≈ 19.8 µM) | – | 2 (≈ 5.65 µM) | 0.7 (≈ 1.98 µM) | CN1O[C@H](c2ccccc2)C[C@@]1(Cn1ccnc1)c1ccc(Cl)cc1 | – | – | – | – | – | – | – |
| 70 (≈ 219 µM) | 7 (≈ 21.9 µM) | 0.7 (≈ 2.19 µM) | 2 (≈ 6.26 µM) | 70 (≈ 219 µM) | 7 (≈ 21.9 µM) | 0.7 (≈ 2.19 µM) | 7 (≈ 21.9 µM) | 7 (≈ 21.9 µM) | 20 (≈ 62.6 µM) | – | – | – | CN1O[C@H](c2ccccc2)C[C@@]1(Cn1ccnc1)c1ccccc1 | – | – | – | – | – | – | – |
